Data published in ChEMBL document CHEMBL1155452, “Oncocin (VDKPPYLPRPRPPRRIYNR-NH2): a novel antibacterial peptide optimized against gram-negative human pathogens” (J Med Chem, 2010).

What was measured:
Pseudomonas aeruginosa [1] = test: Antimicrobial activity against Pseudomonas aeruginosa ATCC 27853 after 20 hrs by broth microdilution method; type: functional; conditions: ATCC 27853, 20 h
Method in brief: (§1)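 Pathogenic strains grown overnight on Columbia agar, colonies suspended in 0.9% saline to OD 0.1, diluted 1:300 in 1% TSB; final (1-2) × 10^5 cfu/well. Peptides 2-fold serially diluted in 1% TSB from 128 μg/mL, typically to 0.5 μg/mL. Incubated 37 °C, absorbance at 595 nm after 20 ± 2 h, in triplicate; MIC = lowest concentration with absorbance not exceeding medium only.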

Pseudomonas aeruginosa [2] = test: Antimicrobial activity against Pseudomonas aeruginosa PAO1 after 20 hrs by broth microdilution method; type: functional; conditions: PAO1, 20 h; method in brief: as §1
Acinetobacter baumannii [3] = test: Antimicrobial activity against Acinetobacter baumannii ICB 14067 after 20 hrs by broth microdilution method; type: functional; conditions: ICB 14067, 20 h
Method in brief: (§2)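 Pathogens grown overnight on Columbia agar. Colonies suspended in 0.9% saline to OD 0.1, diluted 1:300 in 1% TSB, final (1-2) × 10^5 cfu/well. Peptides 2-fold serially diluted in 1% TSB from 128 to typically 0.5 μg/mL. Incubation at 37 °C; A595 read after 20 ± 2 h. MIC is the lowest concentration with absorbance not above medium only. Triplicate.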

Serum [4] = test: Stability in 25% mouse serum assessed as peptide-12 level at 75 ug/ml after 30 mins by MALDI-TOF-MS analysis; type: ADME, cell-free; conditions: 0.5 h
Method in brief: (§3)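 Peptide at 75 μg/mL final in pooled mouse serum (undiluted or 25% v:v aqueous), 37 °C. Triplicate aliquots taken at 0, 30, 60, 120 and 240 min and precipitated with 3% TCA on ice for 10 min. Supernatant neutralized with NaOH and analysed by RP-HPLC on C18 with TFA-containing gradient. Amounts expressed relative to 0 min; metabolites identified by MALDI-TOF-MS.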

Pseudomonas aeruginosa [5] = test: Antimicrobial activity against Pseudomonas aeruginosa Walter after 20 hrs by broth microdilution method; type: functional; method in brief: as §1
Klebsiella pneumoniae [6] = test: Antimicrobial activity against Klebsiella pneumoniae 63 after 20 hrs by broth microdilution method; type: functional; conditions: Klebsiella pneumoniae, 63, 20 h; method in brief: as §1
Pseudomonas aeruginosa [7] = test: Antimicrobial activity against Pseudomonas aeruginosa 61118003 after 20 hrs by broth microdilution method; type: functional; conditions: Pseudomonas aeruginosa, 61118003, 20 h; method in brief: as §1
Enterobacter cloacae = test: Antimicrobial activity against Enterobacter cloacae Ha088 after 20 hrs by broth microdilution method; type: functional; conditions: Ha088, 20 h; method in brief: as §2
Klebsiella pneumoniae [8] = test: Antimicrobial activity against Klebsiella pneumoniae DSM 681 after 20 hrs by broth microdilution method; type: functional; conditions: DSM 681, 20 h; method in brief: as §2
Escherichia coli [9] = test: Antibacterial activity against Escherichia coli BL21 AI after 20 hrs by broth microdilution assay; type: functional
Method in brief: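 Nutrient-broth overnight cultures diluted in 1% TSB; E. coli BL21AI 7.5 × 10^5 cells/well, M. luteus ATCC 10240 2 × 10^6 cells/well. Peptides serially 2-fold diluted in 1% TSB from 128 to typically 0.5 μg/mL. Incubation at 37 °C; A595 read after 20 ± 2 h. MIC is the lowest concentration with absorbance not above medium only. Triplicate.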

Pseudomonas aeruginosa [10] = test: Antimicrobial activity against Pseudomonas aeruginosa 60909001 after 20 hrs by broth microdilution method; type: functional; conditions: Pseudomonas aeruginosa, 60909001, 20 h; method in brief: as §1
Escherichia coli [11] = test: Antimicrobial activity against Escherichia coli 70329001 after 20 hrs by broth microdilution method; type: functional; conditions: Escherichia coli, 70329001, 20 h; method in brief: as §2
Serum [12] = test: Stability in 25% mouse serum assessed as peptide-13 level at 75 ug/ml after 2 hrs by MALDI-TOF-MS analysis; type: ADME, cell-free; method in brief: as §3
Serum [13] = test: Stability in 25% mouse serum assessed as peptide-12 level at 75 ug/ml after 2 hrs by MALDI-TOF-MS analysis; type: ADME, cell-free; method in brief: as §3
SH-SY5Y = test: Cytotoxicity against human SH-SY5Y cells at 600 ug/ml after 24 hrs by MTT assay; type: cell-based
Method in brief: (§4)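 HeLa (1.5 × 10^4/well, seeded overnight) or SH-SY5Y (2 × 10^4/well, differentiated 5 days with 10 μM trans-retinoic acid) in DMEM/Ham's F-12 with 5% or 15% FBS. Peptide added at 600 μg/mL for 24 h at 37 °C, 5% CO2. MTT 0.5 mg/mL for 4 h, then SDS/HCl for 16 h; A590 read against 650 nm. Normalized to PBS (100%); DMSO 12% as positive control.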

Stenotrophomonas = test: Antimicrobial activity against Stenotrophomonas ICB 308054 after 20 hrs by broth microdilution method; type: functional; conditions: ICB 308054, 20 h; method in brief: as §2
Escherichia coli [14] = test: Antimicrobial activity against Escherichia coli Neumann after 20 hrs by broth microdilution method; type: functional; method in brief: as §2
Klebsiella pneumoniae [15] = test: Antimicrobial activity against Klebsiella pneumoniae ATCC 12657 after 20 hrs by broth microdilution method; type: functional; conditions: ATCC 12657, 20 h; method in brief: as §2
Acinetobacter baumannii [16] = test: Antimicrobial activity against Acinetobacter baumannii ICB 14073 after 20 hrs by broth microdilution method; type: functional; conditions: ICB 14073, 20 h; method in brief: as §2
Klebsiella pneumoniae [17] = test: Antimicrobial activity against Klebsiella pneumoniae ATCC 27799 after 20 hrs by broth microdilution method; type: functional; conditions: ATCC 27799, 20 h; method in brief: as §1
Escherichia coli [18] = test: Antimicrobial activity against Escherichia coli 70419002 after 20 hrs by broth microdilution method; type: functional; conditions: Escherichia coli, 70419002, 20 h; method in brief: as §2
Proteus vulgaris [19] = test: Antimicrobial activity against Proteus vulgaris ICB 9095 after 20 hrs by broth microdilution method; type: functional; conditions: ICB 9095, 20 h; method in brief: as §2
Proteus vulgaris [20] = test: Antimicrobial activity against Proteus vulgaris ICB 9081 after 20 hrs by broth microdilution method; type: functional; conditions: ICB 9081, 20 h; method in brief: as §2
HeLa = test: Cytotoxicity against human HeLa cells at 600 ug/ml after 24 hrs by MTT assay; type: cell-based; method in brief: as §4
Escherichia coli [21] = test: Antimicrobial activity against Escherichia coli 70430001 after 20 hrs by broth microdilution method; type: functional; conditions: Escherichia coli, 70430001, 20 h; method in brief: as §2
Acinetobacter baumannii [22] = test: Antimicrobial activity against Acinetobacter baumannii M17 after 20 hrs by broth microdilution method; type: functional; conditions: M17, 20 h; method in brief: as §2
Escherichia coli [23] = test: Antimicrobial activity against Escherichia coli 205024 after 20 hrs by broth microdilution method; type: functional; conditions: Escherichia coli, 205024, 20 h; method in brief: as §2
Serum [24] = test: Stability in 25% mouse serum assessed as peptide-13 level at 75 ug/ml after 30 mins by MALDI-TOF-MS analysis; type: ADME, cell-free; conditions: 0.5 h; method in brief: as §3
Klebsiella pneumoniae [25] = test: Antimicrobial activity against Klebsiella pneumoniae 57 USA after 20 hrs by broth microdilution method; type: functional; method in brief: as §2
[26] = Drug uptake in Escherichia coli BL21 AI assessed as intracellular localization at 30 ug/ml after 20 mins by confocal fluorescence microscopy; type: ADME, cell-based; conditions: escherichia coli bl21, 20 min; in the assay text read “30 uM” for “30 ug/ml”
Method in brief: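 E. coli BL21 AI overnight culture diluted to 1.5 × 10^7 cells/mL in 1% TSB. 5(6)-Carboxyfluorescein N-terminally labelled peptide added at 30 μmol/L final, with 60-fold molar excess of TAMRA to quench extracellular fluorescence. Imaged at room temperature at 20 and 50 min by confocal laser scanning microscopy (488 nm excitation), with phase contrast.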

[27] = Stability in 100% mouse serum assessed as half life at 75 ug/ml by MALDI-TOF-MS analysis; type: ADME, cell-free; method in brief: as §3

In the case of H-VDKPPYLPRPRPPRRIYNR-NH2 [ONCOCIN], the MIC (Pseudomonas aeruginosa [1]) is reported as 4 µg/mL, the MIC (Pseudomonas aeruginosa [2]) is reported as 2 µg/mL and the MIC (Acinetobacter baumannii [3]) is reported as 1 µg/mL. For the same substance, the Activity (Serum [4]) was 10%, the MIC (Pseudomonas aeruginosa [5]) was 8 µg/mL and the MIC (Klebsiella pneumoniae [6]) was 8 µg/mL. It also gave an MIC (Pseudomonas aeruginosa [7]) of 2 µg/mL, an MIC (Enterobacter cloacae) of 0.125 µg/mL and an MIC (Klebsiella pneumoniae [8]) of 0.25 µg/mL. It also gave an MIC (Escherichia coli [9]) of 4 µg/mL, an MIC (Pseudomonas aeruginosa [10]) of 2 µg/mL and an MIC (Escherichia coli [11]) of 1 µg/mL. The Activity (Serum [12]) was 20%, the Activity (Serum [13]) was 20% and the Activity (SH-SY5Y) was “Non-toxic”. The MIC (Stenotrophomonas) was 32 µg/mL, the MIC (Escherichia coli [14]) was 2 µg/mL and the MIC (Klebsiella pneumoniae [15]) was 0.5 µg/mL. It also gave an MIC (Acinetobacter baumannii [16]) of 2 µg/mL, an MIC (Klebsiella pneumoniae [17]) of 1 µg/mL and an MIC (Escherichia coli [18]) of 8 µg/mL. For the same substance, the MIC (Proteus vulgaris [19]) was 4 µg/mL, the MIC (Proteus vulgaris [20]) was 4 µg/mL and the Activity (HeLa) was “Non-toxic”. For the same substance, the MIC (Escherichia coli [21]) was 1 µg/mL, the MIC (Acinetobacter baumannii [22]) was 1 µg/mL and the MIC (Escherichia coli [23]) was 4 µg/mL. The Activity (Serum [24]) was 10%, the MIC (Klebsiella pneumoniae [25]) was 0.25 µg/mL and the Activity [26] was “Active”. The half-life at 75 ug/ml [27] was 20 min.
